# Measurements reported in ChEMBL document CHEMBL4393719, “Tetrahydro-3-benzazepines with fluorinated side chains as NMDA and σ1 receptor antagonists: Synthesis, receptor affinity, selectivity and antiallodynic activity” (Eur J Med Chem, 2019).
# The source made the active and inactive calls.
# Assays:
# [1] = test system: Mus musculus; assay: Antiallodynic activity in CD-1 mouse model of capsaicin-induced mechanical allodynia assessed as increase in paw withdrawal threshold at 32 mg/kg, sc administered 30 mins before capsaicin addition and measured after 15 mins in presence of sigma1 receptor agonist PRE-084 by von-Frey test; format: functional, organism-based
# Method in brief: (§1)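 Female CD-1 mice pretreated sc with σ1 agonist PRE-084 (32 mg/kg) 5 min before sc test compound; 30 min later capsaicin 1 µg intraplantar. After 15 min, 0.5 g electronic von Frey stimulus on secondary hyperalgesia area; withdrawal latency averaged over three trials, 50 s cutoff. Effect as % antiallodynia versus HPMC-treated; 6-8 animals, one-way ANOVA plus Bonferroni.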
# [2] = Selectivity ratio of Ki for GluN2B/GluN1a (unknown origin) expressed in mouse L(tk-) cell membranes to Ki for sigma1 receptor in guinea pig brain cortex membranes; format: cell-based
# [3] = molecular target: Voltage-gated inwardly rectifying potassium channel KCNH2 (Homo sapiens, UniProt Q12809); assay: Inhibition of human ERG expressed in CHO cells at -80 mV holding potential by automated patch clamp electrophysiology assay; format: cell-based
# Voltage-gated inwardly rectifying potassium channel KCNH2, sequence (Q12809 whole entry): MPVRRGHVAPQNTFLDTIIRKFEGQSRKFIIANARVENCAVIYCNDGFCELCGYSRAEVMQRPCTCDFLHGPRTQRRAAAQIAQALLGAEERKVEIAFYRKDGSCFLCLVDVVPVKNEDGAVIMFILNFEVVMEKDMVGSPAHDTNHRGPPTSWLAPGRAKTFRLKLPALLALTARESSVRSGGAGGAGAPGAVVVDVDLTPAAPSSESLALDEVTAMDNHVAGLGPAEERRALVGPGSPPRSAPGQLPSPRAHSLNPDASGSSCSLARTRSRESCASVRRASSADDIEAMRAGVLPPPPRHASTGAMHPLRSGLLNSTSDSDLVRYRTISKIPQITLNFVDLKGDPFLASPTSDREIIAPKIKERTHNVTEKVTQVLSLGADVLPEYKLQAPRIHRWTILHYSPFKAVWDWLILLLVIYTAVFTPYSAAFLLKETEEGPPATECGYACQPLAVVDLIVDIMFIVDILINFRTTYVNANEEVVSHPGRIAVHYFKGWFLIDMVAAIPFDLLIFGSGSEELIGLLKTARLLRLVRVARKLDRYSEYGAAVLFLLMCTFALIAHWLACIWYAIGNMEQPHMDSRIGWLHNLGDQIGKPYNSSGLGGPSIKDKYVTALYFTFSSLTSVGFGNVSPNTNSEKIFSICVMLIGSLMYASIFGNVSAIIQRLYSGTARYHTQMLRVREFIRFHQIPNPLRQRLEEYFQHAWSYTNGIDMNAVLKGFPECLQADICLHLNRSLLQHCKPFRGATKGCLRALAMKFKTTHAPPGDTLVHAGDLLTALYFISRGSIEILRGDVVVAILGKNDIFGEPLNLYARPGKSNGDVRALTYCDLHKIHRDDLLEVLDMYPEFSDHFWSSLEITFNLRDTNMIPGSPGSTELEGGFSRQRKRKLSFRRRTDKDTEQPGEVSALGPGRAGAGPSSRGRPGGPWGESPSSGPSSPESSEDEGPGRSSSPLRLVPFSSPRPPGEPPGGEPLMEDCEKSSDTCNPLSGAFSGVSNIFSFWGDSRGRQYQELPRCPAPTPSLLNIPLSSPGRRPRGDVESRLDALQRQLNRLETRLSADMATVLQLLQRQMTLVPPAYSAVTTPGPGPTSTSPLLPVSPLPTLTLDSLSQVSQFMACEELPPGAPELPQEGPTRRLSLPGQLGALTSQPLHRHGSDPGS
# [4] = test system: Mus musculus; assay: Antiallodynic activity in CD-1 mouse model of capsaicin-induced mechanical allodynia assessed as increase in paw withdrawal threshold at 16 mg/kg, sc administered 30 mins before capsaicin addition and measured after 15 mins in presence of sigma1 receptor agonist PRE-084 by von-Frey test; format: functional, organism-based; method in brief: as §1
# [5] = molecular target: Histamine H1 receptor (Homo sapiens) (UniProt P35367); assay: Displacement of [3H]pyrilamine from human recombinant histamine H1 receptor at 1 uM after 90 mins by scintillation counting method relative to control
# Histamine H1 receptor (Homo sapiens), sequence (P35367 whole entry): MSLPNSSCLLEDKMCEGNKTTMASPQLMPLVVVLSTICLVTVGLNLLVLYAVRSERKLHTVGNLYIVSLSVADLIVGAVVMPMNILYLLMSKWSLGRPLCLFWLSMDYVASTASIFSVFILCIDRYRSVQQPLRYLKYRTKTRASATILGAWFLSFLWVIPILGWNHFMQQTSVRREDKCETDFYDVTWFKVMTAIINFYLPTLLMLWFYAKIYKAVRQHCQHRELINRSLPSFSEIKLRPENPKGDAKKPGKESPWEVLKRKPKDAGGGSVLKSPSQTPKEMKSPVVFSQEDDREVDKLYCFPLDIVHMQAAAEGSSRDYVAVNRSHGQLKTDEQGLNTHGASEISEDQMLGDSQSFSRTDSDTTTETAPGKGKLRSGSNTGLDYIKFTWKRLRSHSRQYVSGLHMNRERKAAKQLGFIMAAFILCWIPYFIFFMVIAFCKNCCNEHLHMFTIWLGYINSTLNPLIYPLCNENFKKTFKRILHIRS
# Method in brief: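 Human H1 receptor-enriched membranes (25 μg) with 2.4 nM [3H]pyrilamine in Na+/K+ phosphate buffer pH 7.4, 0.1% DMSO, 90 min, 25 °C; 10 μM triprolidine for nonspecific binding. Single 1 μM test concentration; filtration-based readout of displacement.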
# [6] = molecular target: Sodium-dependent noradrenaline transporter (Homo sapiens) (UniProt P23975); assay: Displacement of [3H]nisoxetine from recombinant human norepinephrine transporter at 1 uM after 60 mins by scintillation counting method relative to control
# Sodium-dependent noradrenaline transporter (Homo sapiens), sequence (P23975 whole entry): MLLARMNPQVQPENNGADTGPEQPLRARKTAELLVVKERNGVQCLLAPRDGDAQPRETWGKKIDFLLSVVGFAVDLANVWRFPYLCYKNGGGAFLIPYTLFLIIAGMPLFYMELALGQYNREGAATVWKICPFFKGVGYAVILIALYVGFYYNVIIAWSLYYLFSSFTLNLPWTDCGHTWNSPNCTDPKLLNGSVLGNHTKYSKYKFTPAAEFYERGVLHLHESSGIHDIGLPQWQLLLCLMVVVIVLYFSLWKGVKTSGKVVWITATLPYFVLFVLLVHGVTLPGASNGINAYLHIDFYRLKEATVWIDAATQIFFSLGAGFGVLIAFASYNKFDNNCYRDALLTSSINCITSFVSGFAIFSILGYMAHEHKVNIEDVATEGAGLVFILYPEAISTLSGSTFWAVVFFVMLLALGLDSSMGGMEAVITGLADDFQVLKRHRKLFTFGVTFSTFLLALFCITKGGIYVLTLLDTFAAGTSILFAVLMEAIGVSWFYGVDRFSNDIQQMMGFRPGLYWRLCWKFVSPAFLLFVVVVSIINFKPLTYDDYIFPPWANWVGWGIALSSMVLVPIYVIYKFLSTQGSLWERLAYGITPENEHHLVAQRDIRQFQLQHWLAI
# Method in brief: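 Human NET-enriched membranes (1 μg), 5 nM [3H]nisoxetine in 50 mM Tris-HCl, 120 mM NaCl, 5 mM KCl, pH 7.4, 1% DMSO final; 60 min at 4 °C; 10 μM desipramine for nonspecific binding. Single 1 μM compound; filtration, displacement of radioligand.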
# [7] = test system: Mus musculus; assay: Antiallodynic activity in CD-1 mouse model of capsaicin-induced mechanical allodynia assessed as increase in paw withdrawal threshold at 8 mg/kg, sc administered 30 mins before capsaicin addition and measured after 15 mins by von-Frey test; format: functional, organism-based
# Method in brief: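 Female CD-1 mice given compound or HPMC vehicle sc 30 min before intraplantar capsaicin (1 µg in 20 µL, 1% DMSO). 15 min later, electronic von Frey punctate stimulus (0.5 g) at least 5 mm from injection site; paw withdrawal latency, three trials 30 s apart, 50 s cutoff. % antiallodynic effect = [(LTD−LTS)/(CT−LTS)]×100; 6-8 mice per group, ANOVA with Bonferroni.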
# [8] = molecular target: 5-hydroxytryptamine receptor 2B (Homo sapiens) (UniProt P41595); assay: Displacement of [3H]-LSD from recombinant human 5HT2B receptor at 1 uM after 30 mins by scintillation counting method relative to control
# 5-hydroxytryptamine receptor 2B (Homo sapiens), sequence (P41595 whole entry): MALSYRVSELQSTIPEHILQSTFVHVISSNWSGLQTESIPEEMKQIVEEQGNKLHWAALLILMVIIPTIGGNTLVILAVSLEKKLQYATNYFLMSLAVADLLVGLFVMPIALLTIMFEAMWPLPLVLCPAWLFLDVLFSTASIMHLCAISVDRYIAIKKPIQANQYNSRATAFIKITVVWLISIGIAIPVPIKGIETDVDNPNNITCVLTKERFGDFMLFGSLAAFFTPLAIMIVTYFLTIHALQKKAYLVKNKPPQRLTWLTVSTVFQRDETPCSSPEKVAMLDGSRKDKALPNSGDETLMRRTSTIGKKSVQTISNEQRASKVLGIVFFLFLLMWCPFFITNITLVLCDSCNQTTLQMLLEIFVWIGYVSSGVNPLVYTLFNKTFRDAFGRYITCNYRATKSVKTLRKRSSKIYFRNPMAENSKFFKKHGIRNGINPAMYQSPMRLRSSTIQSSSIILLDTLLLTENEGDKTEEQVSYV
# Method in brief: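 Human 5-HT2B-enriched membranes (5 µg), 1 nM [3H]LSD in 50 mM Tris-HCl, 4 mM CaCl2, 1% ascorbic acid, pH 7.4, 0.1% DMSO; 30 min, 37 °C; 50 µM 5-HT for nonspecific binding. Single 1 µM compound concentration; displacement after filtration.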
smiles,measurement,setting,value
COc1ccc2c(c1)CCN(CCC(F)Cc1ccccc1)CC2 (stereo not drawn),Activity,[1],Active
same,Ratio Ki,[2],< 18
same,IC50,[3],553 nM
same,Activity,[4],inactive
same,inhibition,[5],< 50%
same,inhibition,[6],< 50%
same,Activity,[7],Active
same,inhibition,[8],< 50%
